Non-standard residues stand in square brackets, D forms with d. Residues, ends and D or L forms follow the SMILES beside them. *: point of attachment. Dolaproine = CO[C@@H]([C@@H]1CCCN1)[C@@H](C)C(=O)O; Dil = CC[C@H](C)[C@H](NC)[C@@H](CC(=O)O)OC; Doe = c1ccc(C[C@H](N*)c2nccs2)cc1; X1 = C[C@@H](N*)[C@@H](O)c1ccccc1; NMeV = CN[C@H](C(=O)O)C(C)C; NMeA = CN[C@@H](C)C(=O)O; NMeAib = CNC(C)(C)C(=O)O; Aib = CC(C)(N)C(=O)O; Sar = CNCC(=O)O
Assays:
BT-474 = assay: Cytotoxicity against human BT474 cells assessed as cell viability incubated fore 4 days by MTS assay; format: functional; details: BT-474, 96 h
Procedure, shortened: (§1)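 Cells seeded at low density in 96-well plates, dosed next day with 3-fold serial dilutions at 10 concentrations in duplicate. Incubated 4 days at 37C/5% CO2. Viability read by MTS reagent (1.5 h), absorbance at 490 nm. Four-parameter logistic fit. Reported as arithmetic mean GI50 (nM) with standard deviation over n individual runs, each run a duplicate readout.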

NCI-N87 = assay: Cytotoxicity against human NCI-N87 cells assessed as cell viability incubated fore 4 days by MTS assay; format: functional; details: NCI-N87, 96 h; procedure, shortened: as §1
MDA-MB-361 = assay: Cytotoxicity against human MDA-MB-361 cells assessed as cell viability incubated fore 4 days by MTS assay; format: functional; details: MDA-MB-361, 96 h; procedure, shortened: as §1
[1] = Apparent intrinsic clearance in human liver microsomes at 1 uM; format: ADME; details: read-out: CLH(app)
Procedure, shortened: (§2)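 Apparent intrinsic clearance measured at 1 μM substrate in human liver microsomes (μl/min/mg) and in human hepatocytes (μl/min/million cells).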

Hepatocyte = assay: Apparent intrinsic clearance in human liver hepatocytes at 1 uM; format: ADME, cell-based; procedure, shortened: as §2
[2] = Drug metabolism in rat liver S9 fraction assessed as formation of NADPH-dependent oxidative metabolites; format: ADME, subcellular
[3] = Half life in Han Wistar rat at 20 ug/kg, iv by LC-MS/MS analysis; format: ADME, organism-based; details: in vivo, 0.02 mg/kg
Procedure, shortened: (§3)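 Male Wistar Han rats (n = 3), single IV dose of 20 µg/kg. Plasma levels by LC-MS/MS. Cmax, Tmax, AUCt (zero to last measurable concentration), systemic serum clearance, Vss and terminal t1/2 given as mean ± spread.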

[4] = Fraction unbound in rat plasma at 0.1 uM; format: ADME, cell-free
Procedure, shortened: (§4)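 Plasma protein binding measured at 0.1 uM in monkey, rat and human plasma. Reported as fraction unbound.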

[5] = Drug metabolism in human liver S9 fraction assessed as formation of amide hydrolysis products; format: ADME, subcellular
[6] = Drug metabolism in rat liver S9 fraction assessed as formation of glucuronide conjugates; format: ADME, subcellular
[7] = Fraction unbound in human plasma at 0.1 uM; format: ADME, cell-free; procedure, shortened: as §4
[8] = Drug metabolism in rat liver S9 fraction assessed as formation of amide hydrolysis products; format: ADME, subcellular
[9] = Drug metabolism in monkey liver S9 fraction assessed as formation of amide hydrolysis products; format: ADME, subcellular, Macaca mulatta; details: rhesus monkey
[10] = Drug metabolism in monkey liver S9 fraction assessed as formation of glucuronide conjugates; format: ADME, subcellular, Macaca mulatta; details: rhesus monkey
[11] = Drug recovery in Han Wistar rat bile at 36 ug/kg, iv bolus dose; format: ADME, organism-based; details: 0.036 mg/kg, read-out: Drug recovery
Cytochrome P450 3A4 = Cytochrome P450 3A4 (Homo sapiens, UniProt P08684); assay: Drug metabolism assessed as human recombinant CYP3A4-mediated hydroxylation occurring on N-terminus; format: ADME; details: recombinant enzyme
Chain of Cytochrome P450 3A4 (P08684 whole entry): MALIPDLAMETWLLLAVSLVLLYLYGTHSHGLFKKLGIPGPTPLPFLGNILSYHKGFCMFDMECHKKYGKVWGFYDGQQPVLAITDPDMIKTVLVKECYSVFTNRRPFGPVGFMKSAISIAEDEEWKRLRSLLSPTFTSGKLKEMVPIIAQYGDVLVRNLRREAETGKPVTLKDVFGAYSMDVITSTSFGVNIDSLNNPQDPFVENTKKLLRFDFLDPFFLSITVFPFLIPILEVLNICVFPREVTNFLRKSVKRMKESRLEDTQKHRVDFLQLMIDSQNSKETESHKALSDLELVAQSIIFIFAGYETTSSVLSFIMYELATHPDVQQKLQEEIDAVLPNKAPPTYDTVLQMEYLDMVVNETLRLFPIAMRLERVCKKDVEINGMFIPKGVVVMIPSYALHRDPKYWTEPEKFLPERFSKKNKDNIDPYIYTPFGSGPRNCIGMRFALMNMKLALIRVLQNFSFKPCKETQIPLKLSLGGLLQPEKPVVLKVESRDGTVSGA

[12] = Drug metabolism in human liver S9 fraction assessed as formation of NADPH-dependent oxidative metabolites; format: ADME, subcellular
[13] = Tmax in Han Wistar rat at 20 ug/kg, iv by LC-MS/MS analysis; format: ADME, organism-based; details: in vivo, 0.02 mg/kg; procedure, shortened: as §3
[14] = Fraction unbound in monkey plasma at 0.1 uM; format: ADME, cell-free, Macaca mulatta; details: rhesus monkey; procedure, shortened: as §4
[15] = Drug metabolism in monkey liver S9 fraction assessed as formation of NADPH-dependent oxidative metabolites; format: ADME, subcellular, Macaca mulatta; details: rhesus monkey
[16] = AUCt in Han Wistar rat at 20 ug/kg, iv by LC-MS/MS analysis; format: ADME, organism-based; details: plasma, 0.02 mg/kg
Procedure, shortened: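 Male Wistar Han rats (n = 3) received a single IV dose of 20 µg/kg. Serum/plasma concentrations were measured by LC-MS/MS. AUCt was taken from time zero to the last measurable concentration. Values are reported as mean ±.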

[17] = Clearance in Han Wistar rat at 20 ug/kg, iv by LC-MS/MS analysis; format: ADME, organism-based; details: in vivo, 0.02 mg/kg; procedure, shortened: as §3
[18] = Volume of distribution at steady state in Han Wistar rat at 20 ug/kg, iv by LC-MS/MS analysis; format: ADME, organism-based; details: in vivo, 0.02 mg/kg, read-out: Vdss; procedure, shortened: as §3
[19] = Drug metabolism in human liver S9 fraction assessed as formation of glucuronide conjugates; format: ADME, subcellular
[20] = Cmax in Han Wistar rat at 20 ug/kg, iv by LC-MS/MS analysis; format: ADME, organism-based; parameters: dose 20 ug/kg, route intravenous; details: in vivo, 0.02 mg/kg; procedure, shortened: as §3
[21] = Drug recovery in Han Wistar rat urine at 36 ug/kg, iv bolus dose; format: ADME, organism-based; details: 0.036 mg/kg, read-out: Drug recovery
Procedure, shortened: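 Single IV bolus of 36 µg/kg. Fraction of dose recovered in urine (Wistar Han rats, n = 3) and in bile (Sprague-Dawley rats, n = 3).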

Work on `CC[C@H](C)[C@@H]([C@@H](CC(=O)N1CCC[C@H]1[C@H](OC)[C@@H](C)C(=O)N[C@@H](Cc1ccccc1)c1nccs1)OC)N(C)C(=O)[C@@H](NC(=O)[C@]1(F)CCNC1)C(C)C` yielded a GI50 (BT-474) of 0.16 nM, a GI50 (NCI-N87) of 0.59 nM and a GI50 (MDA-MB-361) of 0.25 nM.

`CC[C@H](C)[C@@H]([C@@H](CC(=O)N1CCC[C@H]1[C@H](OC)[C@@H](C)C(=O)N[C@@H](Cc1ccccc1)c1nccs1)OC)N(C)C(=O)[C@@H](NC(=O)[C@H](C)NC)C(C)C` (H-[NMeA]V[Dil][Dolaproine]-Doe) gave a GI50 (BT-474) of 0.23 nM, a GI50 (NCI-N87) of 0.42 nM and a GI50 (MDA-MB-361) of 0.25 nM.

With `CC[C@H](C)[C@@H]([C@@H](CC(=O)N1CCC[C@H]1[C@H](OC)[C@@H](C)C(=O)N[C@@H](Cc1ccccc1)c1nccs1)OC)N(C)C(=O)[C@@H](NC(=O)[C@@]1(C)CCCN1)C(C)C` the GI50 (BT-474) was 0.11 nM, the GI50 (NCI-N87) was 0.36 nM and the GI50 (MDA-MB-361) was 0.21 nM.

With `CC[C@H](C)[C@@H]([C@@H](CC(=O)N1CCC[C@H]1[C@H](OC)[C@@H](C)C(=O)N[C@H](C)[C@@H](O)c1ccccc1)OC)N(C)C(=O)[C@@H](NC(=O)[C@@H](NC)C(C)C)C(C)C` (H-[NMeV]V[Dil][Dolaproine]-X1) the GI50 (BT-474) was 0.22 nM, the microsomal CLint at 1 µM [1] was 24 µL/min/mg and the GI50 (NCI-N87) was 0.54 nM. The GI50 (MDA-MB-361) was 0.49 nM and the “CLH(app)” value (Hepatocyte) was 3 µL/min/mg.

In the case of `CC[C@H](C)[C@@H]([C@@H](CC(=O)N1CCC[C@H]1[C@H](OC)[C@@H](C)C(=O)N[C@@H](Cc1ccccc1)c1nccs1)OC)N(C)C(=O)[C@@H](NC(=O)C(C)(C)N)C(C)C` (H-[Aib]V[Dil][Dolaproine]-Doe), the Drug metabolism [2] is reported as “metabolite_detected”, the GI50 (BT-474) is reported as 0.26 nM and the half-life [3] is reported as 5.85 h. For the same molecule, the fraction unbound at 0.1 µM [4] was 0.1, the Drug metabolism [5] was “metabolite_notdetected” and the Drug metabolism [6] was “metabolite_notdetected”. The fraction unbound at 0.1 µM [7] was 0.07, the Drug metabolism [8] was “metabolite_notdetected” and the Drug metabolism [9] was “metabolite_notdetected”. For the same molecule, the Drug metabolism [10] was “metabolite_notdetected”, the dose excreted [11] was 4% and the Drug metabolism (Cytochrome P450 3A4) was “metabolite_detected”. The microsomal CLint at 1 µM [1] was 84 µL/min/mg, the GI50 (NCI-N87) was 0.27 nM and the Drug metabolism [12] was “metabolite_detected”. The Tmax [13] was 8.4 min, the GI50 (MDA-MB-361) was 0.19 nM and the fraction unbound at 0.1 µM [14] was 0.24. For the same molecule, the Drug metabolism [15] was “metabolite_detected”, the AUC(0-t) [16] was 4.51 ng·h/mL and the clearance [17] was 70 mL/min/kg. For the same molecule, the Vd [18] was 14.7 L/kg, the Drug metabolism [19] was “metabolite_notdetected” and the Cmax [20] was 19.4 ng/mL. The dose excreted [21] was 8% and the “CLH(app)” value (Hepatocyte) was 21 µL/min/mg.

`CC[C@H](C)[C@@H]([C@@H](CC(=O)N1CCC[C@H]1[C@H](OC)[C@@H](C)C(=O)N[C@@H](Cc1ccccc1)c1nccs1)OC)N(C)C(=O)[C@@H](NC(=O)C(C)(C)NC)C(C)C` (H-[NMeAib]V[Dil][Dolaproine]-Doe) showed a GI50 (BT-474) of 0.045 nM, a GI50 (NCI-N87) of 0.12 nM and a GI50 (MDA-MB-361) of 0.076 nM.

Molecule `CC[C@H](C)[C@@H]([C@@H](CC(=O)N1CCC[C@H]1[C@H](OC)[C@@H](C)C(=O)N[C@@H](Cc1ccccc1)c1nccs1)OC)N(C)C(=O)[C@@H](NC(=O)CNC)C(C)C` (H-[Sar]V[Dil][Dolaproine]-Doe) has a GI50 (BT-474) of 0.49 nM, a GI50 (NCI-N87) of 1.2 nM and a GI50 (MDA-MB-361) of 0.69 nM.

`CC[C@H](C)[C@@H]([C@@H](CC(=O)N1CCC[C@H]1[C@H](OC)[C@@H](C)C(=O)N[C@@H](Cc1ccccc1)c1nccs1)OC)N(C)C(=O)[C@@H](NC(=O)C(C)(C)CNC)C(C)C` showed a GI50 (BT-474) of 0.25 nM, a GI50 (NCI-N87) of 1.1 nM and a GI50 (MDA-MB-361) of 0.41 nM.
